From ChEMBL document CHEMBL1240348, “Pretreatment of epithelial cells with rifaximin alters bacterial attachment and internalization profiles” (Antimicrob Agents Chemother, 2010)
Activity calls are given as the source filed them.

Experiments:
Type in all cases: functional, cell-based
Escherichia coli [1] = assay: Inhibition of enteroaggregative Escherichia coli 042 adherence to human Hep2 cells pretreated by adherence assay; settings: HEp-2
How it was run: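 HEp-2 monolayers, confluent unless otherwise specified, in chambered slides were exposed to antibiotic or controls for 4, 8, 16, 18 or 24 h, then washed three times with PBS. EAEC O42 (7 × 10^6 to 1 × 10^7 in DMEM, 10% FBS, 1% D-mannose) was added for 3 h at 37°C. Attachment was assessed microscopically after Wright-Giemsa staining.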

HEp-2 [2] = assay: Effect on cytokine level in human Hep2 cells assessed as VCAM-1 level pretreated at 64 ug/ml for 24 hrs
How it was run: (§1)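 Confluent HEp-2 cells on chambered slides were given fresh medium containing antibiotic at 64 μg/ml, acetone diluent (64 μl), or no antibiotic. Supernatants collected 24 h later were probed on a cytokine array membrane covering GM-CSF, MIPs, MMP3, RANTES, TGF-β, IFN-γ, TNFRI/II, VCAM-1, VEGF and interleukins. Each analyte was read as detected or not detected.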

HEp-2 [3] = assay: Effect on cytokine level in human Hep2 cells assessed as TNFR2 level pretreated at 64 ug/ml for 24 hrs; how it was run: as §1
HEp-2 [4] = assay: Effect on cytokine level in human Hep2 cells assessed as IL-15 level pretreated at 64 ug/ml for 24 hrs; how it was run: as §1
HEp-2 [5] = assay: Effect on cytokine level in human Hep2 cells assessed as TGF-beta level pretreated at 64 ug/ml for 24 hrs; how it was run: as §1
HEp-2 [6] = assay: Effect on cytokine level in human Hep2 cells assessed as RANTES level pretreated at 64 ug/ml for 24 hrs; how it was run: as §1
Escherichia coli [7] = assay: Inhibition of enteroaggregative Escherichia coli 042 adherence to human Hep2 cells pretreated at 64 ug/ml for 24 hrs by adherence assay; settings: HEp-2
How it was run: (§2)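 Confluent cells in 24-well plates, in DMEM with 10% FBS and no antibiotics, were pretreated with drug (from acetone stock) or an equal volume of acetone, then washed three times with PBS. HEp-2 received 8, 32 or 64 μg/ml; the other lines 32 or 64 μg/ml for 24 h. Cells were then infected for 3 h at 37°C (next note).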

Escherichia coli [8] = assay: Inhibition of enteroaggregative Escherichia coli 042 adherence to human HCT-8 cells pretreated at 64 ug/ml for 24 hrs by adherence assay; how it was run: as §2
Escherichia coli [9] = assay: Inhibition of enteroaggregative Escherichia coli 042 adherence to human Hep2 cells using cell supernatants from pretreated at 64 ug/ml for 24 hrs by adherence assay; settings: HEp-2
How it was run: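 Confluent HEp-2 cells were grown 24 h in medium with 64 μg/ml antibiotic, acetone, or nothing. The conditioned medium was dialyzed against PBS (6–8 kDa cutoff, four changes of at least 6 h each, 4°C). EAEC (7 × 10^6/ml) was mixed 1:1 with dialyzed medium and added to untreated HEp-2 slides or cell-free chambers for 3 h, then stained and examined microscopically.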

HEp-2 [10] = assay: Effect on cytokine level in human Hep2 cells assessed as VEGF level pretreated at 64 ug/ml for 24 hrs; how it was run: as §1
HEp-2 [11] = assay: Effect on cytokine level in human Hep2 cells assessed as MIP5 level pretreated at 64 ug/ml for 24 hrs; how it was run: as §1
HEp-2 [12] = assay: Effect on cytokine level in human Hep2 cells assessed as GM-CSF level pretreated at 64 ug/ml for 24 hrs; how it was run: as §1
HEp-2 [13] = assay: Effect on cytokine level in human Hep2 cells assessed as IL-8 level pretreated at 64 ug/ml for 24 hrs; how it was run: as §1
HEp-2 [14] = assay: Effect on cytokine level in human Hep2 cells assessed as absence of MIP5 pretreated at 64 ug/ml for 24 hrs; how it was run: as §1
HEp-2 [15] = assay: Effect on cytokine level in human Hep2 cells assessed as IFN-gamma level pretreated at 64 ug/ml for 24 hrs; how it was run: as §1
HEp-2 [16] = assay: Effect on cytokine level in human Hep2 cells assessed as IL-6 level pretreated at 64 ug/ml for 24 hrs; how it was run: as §1
HEp-2 [17] = assay: Effect on cytokine level in human Hep2 cells assessed as MIP4 level pretreated at 64 ug/ml for 24 hrs; how it was run: as §1
HEp-2 [18] = assay: Effect on cytokine level in human Hep2 cells assessed as MMP3 level pretreated at 64 ug/ml for 24 hrs; how it was run: as §1
Escherichia coli [19] = assay: Inhibition of enteroaggregative Escherichia coli 042 adherence to human A549 cells pretreated at 64 ug/ml for 24 hrs by adherence assay; how it was run: as §2
HEp-2 [20] = assay: Effect on cytokine level in human Hep2 cells assessed as IL-4 level pretreated at 64 ug/ml for 24 hrs; how it was run: as §1
HEp-2 [21] = assay: Effect on cytokine level in human Hep2 cells assessed as IL-12 (p40) level pretreated at 64 ug/ml for 24 hrs; how it was run: as §1
Escherichia coli [22] = assay: Inhibition of enteroaggregative Escherichia coli 042 adherence to human Hep2 cells pretreated at 32 ug/ml for 24 hrs by adherence assay; settings: HEp-2; how it was run: as §2
Escherichia coli [23] = assay: Inhibition of enteroaggregative Escherichia coli 042 adherence to human HeLa cells pretreated at 64 ug/ml for 24 hrs by adherence assay; how it was run: as §2
HEp-2 [24] = assay: Effect on cytokine level in human Hep2 cells assessed as TNFRI level pretreated at 64 ug/ml for 24 hrs; how it was run: as §1

CO[C@H]1/C=C/O[C@@]2(C)Oc3c(C)c(O)c4c(O)c(c(/C=N/N5CCN(C)CC5)c(O)c4c3C2=O)NC(=O)/C(C)=C\C=C\[C@H](C)[C@H](O)[C@@H](C)[C@@H](O)[C@@H](C)[C@H](OC(C)=O)[C@@H]1C
active: inhibition (Escherichia coli [1])

CO[C@H]1/C=C/O[C@@]2(C)Oc3c(C)c(O)c4c(O)c(c5c(nc6cc(C)ccn65)c4c3C2=O)NC(=O)/C(C)=C\C=C\[C@H](C)[C@H](O)[C@@H](C)[C@@H](O)[C@@H](C)[C@H](OC(C)=O)[C@@H]1C
active: Activity (HEp-2 [2]) | Activity (HEp-2 [3]) | Activity (HEp-2 [4]) | Activity (HEp-2 [5]) | Activity (HEp-2 [6]) | inhibition (Escherichia coli [7]) | Activity (HEp-2 [10]) | Activity (HEp-2 [11]) | Activity (HEp-2 [12]) | Activity (HEp-2 [13]) | Activity (HEp-2 [14]) | Activity (HEp-2 [15]) | Activity (HEp-2 [16]) | Activity (HEp-2 [17]) | Activity (HEp-2 [18]) | inhibition (Escherichia coli [19]) | Activity (HEp-2 [20]) | Activity (HEp-2 [21]) | inhibition (Escherichia coli [22]) | inhibition (Escherichia coli [23]) | Activity (HEp-2 [24])
inactive: inhibition (Escherichia coli [8]) | inhibition (Escherichia coli [9])
